Measured values pooled from the literature.

| Structure (SMILES) | target or system | assay | system | setting | measurement | result |
| --- | --- | --- | --- | --- | --- | --- |
| COC(=O)[C@@H]1[C@@H](c2ccccc2)[C@]2(c3ccc(OC)cc3)Oc3cc(OC)cc(OC)c3[C@@]23N=C(C)N[C@@]13O | HepG2 | cell growth or viability, MTT | – | 48 h | CC50 | 0.0105 µM |
| CN1CCCCC1Cn1cc(C(=O)c2cc([N+](=O)[O-])ccc2I)c2ccccc21 (racemic) | – | – | mouse, plasma | intravenous, 25 mg/kg | MRT | 54.7 min |
| CCC1(c2ccccc2)C(=O)NC(=O)NC1=O | HepG2 | cell growth or viability, ATP luminescence | – | – | CC50 | > 1000 µM |
| CCCCCCCCCCOc1cc2c(O)c(C(=O)OCC)cnc2cc1OCC | HepG2 | cell growth or viability | – | 72 h | IC50 | > 100 µM |
| Cc1cc(C)nc(Nc2ncc(C(=O)NCCc3c(C)[nH]c4ccccc34)cn2)c1 | – | metabolic stability | male human, hepatocytes | 1 µM | half-life | 41 min |
| N=c1c2c(-c3ccccc3)c(-c3ccccc3)n(Cc3ccccc3)c2ncn1[C@H]1CC[C@H](O)CC1 | – | – | male cynomolgus monkey, plasma | oral, 1 mg/kg, single dose | AUC(0-inf) | 27800 ng·h/mL |
| O=C(c1ccc(-n2sc3ncccc3c2=O)cc1)N1CCOCC1 | – | metabolic stability | human, liver microsomes | – | half-life | > 120 min |
| O=C1[O][Pt]2([NH][C@@H]3CCCC[C@H]3[NH]2)[O]C1=O (relative stereo) | – | – | cynomolgus monkey, plasma | intravenous, 2 mg/kg | AUC(0-t) | 9170 ng·h/mL |
